Assay [1] has as its target T1, Platelet-activating factor acetylhydrolase (Rattus norvegicus) (UniProt A6JJ35).
T1 sequence (whole entry): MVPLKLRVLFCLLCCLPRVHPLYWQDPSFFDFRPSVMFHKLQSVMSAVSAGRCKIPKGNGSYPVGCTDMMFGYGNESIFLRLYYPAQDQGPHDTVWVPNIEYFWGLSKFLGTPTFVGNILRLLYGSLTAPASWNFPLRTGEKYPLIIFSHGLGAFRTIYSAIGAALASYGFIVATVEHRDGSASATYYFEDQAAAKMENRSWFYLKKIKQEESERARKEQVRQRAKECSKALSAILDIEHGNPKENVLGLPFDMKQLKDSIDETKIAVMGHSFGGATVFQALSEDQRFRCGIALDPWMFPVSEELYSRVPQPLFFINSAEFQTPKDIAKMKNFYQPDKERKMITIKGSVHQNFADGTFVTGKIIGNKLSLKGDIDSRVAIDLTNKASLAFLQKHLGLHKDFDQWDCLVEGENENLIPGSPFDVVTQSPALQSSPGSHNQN
Kind of assay: Inhibition of Lp-PLA2 in rat plasma at 50 nM using 2-thio-PAF as substrate preincubated for 30 min followed by substrate addition measured every minute for 10 mins by DNTB reagent based assay relative to control. The method in brief: (§1)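 Rat plasma added directly as enzyme source and preincubated 30 min at room temperature with inhibitor at 250 or 50 nM and DTNB (10 µL of 2 mM). Reaction started with substrate solution: 50 µM 2-thio-PAF, 50 mM Tris pH 7.2, 1 mM EGTA. Thiol release read at 412 nm; percent inhibition calculated.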

Assay [2] addresses T1, Platelet-activating factor acetylhydrolase (Rattus norvegicus). Nature of the assay: Inhibition of Lp-PLA2 in rat plasma at 250 nM using 2-thio-PAF as substrate preincubated for 30 min followed by substrate addition measured every minute for 10 mins by DNTB reagent based assay by DNTB reagent based assay relative to control. The method in brief:
as §1

A short description of assay [3]: Inhibition of recombinant human full length GST-tagged group-7B PLA2 expressed in Escherichia coli Rosetta(DE3) pLysS using 2-thio-PAF as substrate preincubated for 30 min followed by substrate addition measured every minute for 10 mins by DNTB reagent based assay. In short, it runs like this: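 Recombinant PLA2-VIIB purified in-house, preincubated 30 min at room temperature with compound and DTNB (10 µL of 2 mM). Substrate solution (50 µM 2-thio-PAF, 50 mM Tris pH 7.2, 1 mM EGTA) then added and absorbance read at 412 nm. IC50 determined.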

The species entered for assay [4] is Rattus norvegicus. The following applies: Sprague-Dawley, 25 mg/kg.
Assay [5] is filed under the species Rattus norvegicus. The following applies: Sprague-Dawley, 3 mg/kg.
The species entered for assay [6] is Rattus norvegicus. Particulars: Sprague-Dawley, 25 mg/kg. This is another data set of the same source.
Assay [7] is filed under the species Rattus norvegicus. The following applies: Sprague-Dawley, 25 mg/kg. The source holds these as a separate data set.
In assay [8] the target is T2, Platelet-activating factor acetylhydrolase (Homo sapiens, UniProt Q13093).
T2 sequence (Q13093 whole entry): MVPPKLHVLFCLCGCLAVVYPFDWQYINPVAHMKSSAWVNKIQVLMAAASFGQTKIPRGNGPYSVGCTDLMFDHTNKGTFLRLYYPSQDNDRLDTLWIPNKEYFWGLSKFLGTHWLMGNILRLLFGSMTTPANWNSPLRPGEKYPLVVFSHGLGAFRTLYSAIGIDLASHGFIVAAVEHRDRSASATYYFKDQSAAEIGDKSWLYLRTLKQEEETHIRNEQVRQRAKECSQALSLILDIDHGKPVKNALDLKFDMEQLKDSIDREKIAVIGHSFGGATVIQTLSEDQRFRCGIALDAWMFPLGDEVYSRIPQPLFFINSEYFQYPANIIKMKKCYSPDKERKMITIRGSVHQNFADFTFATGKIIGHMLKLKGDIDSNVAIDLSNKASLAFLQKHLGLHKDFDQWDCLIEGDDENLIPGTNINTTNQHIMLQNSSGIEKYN
Nature of the assay: Inhibition of human recombinant GST-tagged Lp-PLA2 (47 to 429 residues) expressed in Escherichia coli Rosetta(DE3) pLysS using 2-thio-PAF as substrate preincubated for 30 min followed by substrate addition measured every minute for 10 mins by DNTB reagent based assay.

Assay [9] deals with T3, Platelet-activating factor acetylhydrolase (Homo sapiens) (UniProt Q13093).
T3 sequence (whole entry): T2 sequence (Q13093 whole entry)
Particulars: 1000 uM.

Calls of active or inactive are those of the source. No cut-off for these calls is given here. Where only a bound is given, the exact number is not on record here.

A word on the inhibition: it is the change of the read-out against control, counted positive when it falls. The term IC50 denotes the concentration that gives 50% inhibition. Consider `N#Cc1cc(NS(=O)(=O)c2ccc(N)cc2)ccc1Oc1ccc(Cl)c(C(F)(F)F)c1`, for which the inhibition came out at 33% in assay [1] and 67% in assay [2]. In [3], the IC50 is more than 25 µM. For the same compound, the inhibition entry in the assay listed under Rattus norvegicus [4] is “Active”.
With `CC(=O)NCc1ccc(S(=O)(=O)Nc2ccc(Oc3ccc(Cl)c(C(F)(F)F)c3)c(C#N)c2)cc1`, the inhibition in assay [1] came out at 51%; in [2] it was 80%. Besides, the IC50 in [3] was more than 25 µM.
For `CC(=O)Nc1ccc(S(=O)(=O)Nc2ccc(Oc3ccc(C#N)c(C(F)(F)F)c3)c(C#N)c2)cc1`, the inhibition in [1] turned out to be 11%; in assay [2], 42%. The IC50 in assay [3] was more than 25 µM.
In the case of `CCN(CC)CCN(Cc1ccc(-c2ccc(C(F)(F)F)cc2)cc1)C(=O)Cn1c(SCc2ccc(F)cc2)nc(=O)c2c1CCC2` [DARAPLADIB], the inhibition was 98% in assay [1] and 97% in assay [2]. The IC50 in assay [3] was found to be 2 µM. For the same compound, the inhibition result in the assay listed under Rattus norvegicus [5] is “Active”.
Take `N#Cc1cc(NS(=O)(=O)c2ccc(N3CCNCC3)cc2)ccc1Oc1ccc(Cl)c(C(F)(F)F)c1`: the values for the inhibition in assay [1] and in [2] were 31% and 68%, respectively. For the same compound, the IC50 in assay [3] is more than 25 µM.
Consider `N#Cc1cc(NS(=O)(=O)c2ccc(N3CCOCC3)cc2)ccc1Oc1ccc(Cl)c(C(F)(F)F)c1`, for which the inhibition in [1] worked out at 17%; in assay [2], 48%. The IC50 in [3] was more than 25 µM.
The like results for `CC(=O)Nc1ccc(S(=O)(=O)Nc2ccc(Oc3ccc(F)c(C(F)(F)F)c3)c(C#N)c2)cc1` were, in that order, 23%, 55% and more than 25 µM.
With `N#Cc1cc(NS(=O)(=O)c2ccc(NC(=O)N3CCOCC3)cc2)ccc1Oc1ccc(Cl)c(C(F)(F)F)c1`, the inhibition in [1] worked out at 27%; in assay [2], 64%. Further, the IC50 in assay [3] is more than 25 µM.
`N#Cc1cc(NS(=O)(=O)c2ccc(C(=O)O)cc2)ccc1Oc1ccc(Cl)c(C(F)(F)F)c1`: the inhibition was found to be 31% in [1] and 67% in [2]. Besides, in [3], the IC50 was more than 25 µM. Moreover, the inhibition result in the assay filed under Rattus norvegicus [6] was “Active”. In addition, the inhibition entry in the assay listed under Rattus norvegicus [7] is “inactive”.
In the case of `CC(=O)Nc1ccc(S(=O)(=O)Nc2ccc(Oc3ccc(Cl)c(C(F)(F)F)c3)c(C#N)c2)cc1`, the results for the inhibition in assay [1] and in assay [2] were 32% and 64%, respectively. In assay [3], the IC50 is more than 25 µM.
Turning to `CS(=O)(=O)Nc1ccc(F)c(F)c1`, in [8], the IC50 came to 1000 µM. This compound also showed an inhibition in assay [9] of 55%.
For the compound `CC(=O)N(C)c1ccc(S(=O)(=O)Nc2ccc(Oc3ccc(Cl)c(C(F)(F)F)c3)c(C#N)c2)cc1`, the figures for the inhibition in [1] and in assay [2] were 15% and 45%, respectively. Also, in [3], the IC50 was more than 25 µM.

The values are drawn from ChEMBL document CHEMBL4024767, “Structure-Guided Discovery of Novel, Potent, and Orally Bioavailable Inhibitors of Lipoprotein-Associated Phospholipase A2” (J Med Chem, 2017).
